“Also recorded” adds a separate entry of the source. Non-standard residues stand in square brackets, D forms with d. Residues, ends and D or L forms follow the SMILES beside them. ξ: configuration not given here. ξT = CC(O)C(N)C(=O)O
Assays:
[1] = system: PDZ domain; settings: previous virtual screening; cited from earlier work
[2] = target: T1, mouse Dvl1 PDZ domain (Mus musculus, UniProt P51141); experiment: 15N HSQC NMR chemical shift perturbation titration; format: binding
T1 sequence (P51141 247-341): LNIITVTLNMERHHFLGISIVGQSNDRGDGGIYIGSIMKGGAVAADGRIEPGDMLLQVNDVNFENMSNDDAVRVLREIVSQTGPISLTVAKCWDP
How it was run: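 15N-labeled mouse Dvl1 PDZ domain (residues 247-341) at 0.2-0.3 mM in 100 mM potassium phosphate pH 7.5, 10% D2O, 0.5 mM EDTA; 15N HSQC at 600 MHz, 25 °C. Five titration points (ligand:protein 1 to 15); Arg322 shift perturbation tracked, reported at about 10 equivalents. One-site model with dilution correction and two-parameter nonlinear least-squares fit gave KD. μM values were rescaled against the reference inhibitor's earlier fluorescence KD.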

[3] = target: PDZ domain; settings: fluorescence spectroscopy, earlier studies; cited from earlier work
[4] = system: Wnt signaling (second axis formation); settings: Xenopus, Wnt3A upstream of Dvl; cited from earlier work

| SMILES | binding to the PDZ domain [1] | Kd [2] | Δδ chemical shift perturbation changes of Arg322 ([2]; 10.4 equivalents of NSC668036) | Exchange regime (in words) ([2]; NMR titration of 15N-labeled PDZ domain) | difference between KDs by NMR and by fluorescence ([2]; NSC668036, NMR KD versus fluorescence KD) | Exchange regime ([2]; from intermediate exchange (++++) to fast exchange (+) with the PDZ domain) | Kd [3] | second axis formation induced by Wnt3A [4] |
| --- | --- | --- | --- | --- | --- | --- | --- | --- |
| CC(O)C(N)C(=O)NCC(=O)NCC(=O)O (stereo not drawn) [NSC344681, ((((2-amino-3-hydroxybutanoyl)amino)acetyl)amino)acetic acid] (H-[ξT]-Gly-Gly-OH) | non-binders; also recorded: do not bind to the PDZ domain | – | – | – | – | – | – | – |
| COC(=O)C(CON)C(=O)NC(=O)C(N)CON (stereo not drawn) [NSC119132, methyl 3-((2-amino-3-(aminooxy)propanoyl)amino)-2-((aminooxy)methyl)-3-oxopropanoate] | non-binders; also recorded: do not bind to the PDZ domain | – | – | – | – | – | – | – |
| CC(NC(=O)C(OC(=O)C(C)NC(=O)OC(C)(C)C)C(C)C)C(=O)OC(C(=O)O)C(C)C (stereo not drawn) [NSC668036, 9,15-diisopropyl-2,2,6,12-tetramethyl-4,7,10,13-tetraoxo-3,8,14-trioxa-5,11-diazahexadec an-16-oic acid] | – | 27 mM | 0.035 | fast exchange regime | 114 fold | + | 0.237 mM | inhibited the second axis formation |
